Measurements as given in paper PMC10432884 (Clinical and Translational Science, 2023).

Assay: SAD phase pharmacokinetics
Assay type: in vivo, human
Details: for AUC(0-t) / Tmax / AUC(0-inf) / Cmax / half-life: human, plasma, oral; for AUC(0-t): AUClast; for AUC(0-inf): AUCinf; for Cmax: C max
How it was run: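 Single oral doses of 0.3–50 mg after ≥10 h fast. Plasma (K-EDTA) was sampled predose and […]; urine was collected for 48 h. Assay was validated LC-MS/MS (plasma LLOQ 1.00 ng/mL; below-LLOQ set to 0). AUClast, Cmax and Tmax were derived at all doses; AUCinf, clearance and t1/2 from 10 mg upward. Urinary excretion and renal clearance were also derived. Steady-state time was estimated from these SAD data.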

[1] = both, 10 mg, GeoMean, SAD 10 mg

In the case of `Fc1ccccc1Cc1nc(-c2nc(C(F)(F)F)n[nH]2)cn2ccnc12` [zagociguat, 8‐(2‐fluorobenzyl)‐6‐(3‐(trifluoromethyl)‐1H‐1,2,4‐triazol‐5‐yl)imidazo[1,2‐a]pyrazine], the “Dose level from which detectable in urine” value (SAD) is reported as 10 mg, the AUC(0-t) (both, 3 mg, GeoMean, SAD 3 mg) is reported as 11.4 µg·h/mL and the AUC(0-t) (both, 3 mg, Median, SAD 3 mg) is reported as 11.2 µg·h/mL. The Tmax (both, 3 mg, T max, Median, SAD 3 mg) was 2.1 h, the AUC(0-inf) [1] was 92.3 µg·h/mL and the AUC(0-inf) (both, 10 mg, Median, SAD 10 mg) was 95 µg·h/mL. It also gave an AUC(0-t) [1] of 57.6 µg·h/mL, an AUC(0-t) (both, 10 mg, Median, SAD 10 mg) of 57.9 µg·h/mL and a Cmax [1] of 1190 ng/mL. For the same compound, the Cmax (both, 10 mg, Median, SAD 10 mg) was 1290 ng/mL, the Tmax (both, 10 mg, T max, Median, SAD 10 mg) was 3.5 h and the half-life (both, 10 mg, t 1/2, GeoMean, SAD 10 mg) was 63.4 h. It also gave a half-life (both, 10 mg, t 1/2, Median, SAD 10 mg) of 64.8 h, a Cmax (both, 20 mg, GeoMean, SAD 20 mg) of 2190 ng/mL and an AUC(0-t) (0.3 mg, GeoMean, SAD 0.3 mg) of 1.06 µg·h/mL. For the same compound, the AUC(0-t) (0.3 mg, Median, SAD 0.3 mg) was 1.09 µg·h/mL, the Cmax (0.3 mg, GeoMean, SAD 0.3 mg) was 40 ng/mL and the Cmax (0.3 mg, Median, SAD 0.3 mg) was 40.5 ng/mL. For the same compound, the Tmax (0.3 mg, T max, Median, SAD 0.3 mg) was 0.8 h, the AUC(0-t) (1 mg, GeoMean, SAD 1 mg) was 4.34 µg·h/mL and the AUC(0-t) (1 mg, Median, SAD 1 mg) was 4.46 µg·h/mL. It also gave a Cmax (1 mg, GeoMean, SAD 1 mg) of 142 ng/mL, a Cmax (1 mg, Median, SAD 1 mg) of 150 ng/mL and a Tmax (1 mg, T max, Median, SAD 1 mg) of 1 h. For the same compound, the Cmax (3 mg, GeoMean, SAD 3 mg) was 373 ng/mL, the Cmax (3 mg, Median, SAD 3 mg) was 372 ng/mL and the AUC(0-inf) (20 mg, GeoMean, SAD 20 mg) was 194 µg·h/mL. It also gave an AUC(0-inf) (20 mg, Median, SAD 20 mg) of 180 µg·h/mL, an AUC(0-t) (20 mg, GeoMean, SAD 20 mg) of 167 µg·h/mL and an AUC(0-t) (20 mg, Median, SAD 20 mg) of 158 µg·h/mL. For the same compound, the Cmax (20 mg, Median, SAD 20 mg) was 2260 ng/mL, the Tmax (20 mg, T max, Median, SAD 20 mg) was 4 h and the half-life (20 mg, t 1/2, GeoMean, SAD 20 mg) was 67.1 h. It also gave a half-life (20 mg, t 1/2, Median, SAD 20 mg) of 68 h, an AUC(0-inf) (30 mg, GeoMean, SAD 30 mg) of 272 µg·h/mL and an AUC(0-inf) (30 mg, Median, SAD 30 mg) of 288 µg·h/mL. The AUC(0-t) (30 mg, GeoMean, SAD 30 mg) was 251 µg·h/mL, the AUC(0-t) (30 mg, Median, SAD 30 mg) was 273 µg·h/mL and the Cmax (30 mg, GeoMean, SAD 30 mg) was 3370 ng/mL. For the same compound, the Cmax (30 mg, Median, SAD 30 mg) was 3650 ng/mL, the Tmax (30 mg, T max, Median, SAD 30 mg) was 4.5 h and the half-life (30 mg, t 1/2, GeoMean, SAD 30 mg) was 65.7 h. It also gave a half-life (30 mg, t 1/2, Median, SAD 30 mg) of 62.2 h, an AUC(0-inf) (50 mg, GeoMean, SAD 50 mg) of 478 µg·h/mL and an AUC(0-inf) (50 mg, Median, SAD 50 mg) of 471 µg·h/mL. It also gave an AUC(0-t) (50 mg, GeoMean, SAD 50 mg) of 425 µg·h/mL, an AUC(0-t) (50 mg, Median, SAD 50 mg) of 427 µg·h/mL and a Cmax (50 mg, GeoMean, SAD 50 mg) of 5730 ng/mL. The Cmax (50 mg, Median, SAD 50 mg) was 5820 ng/mL, the Tmax (50 mg, T max, Median, SAD 50 mg) was 5 h and the half-life (50 mg, t 1/2, GeoMean, SAD 50 mg) was 57 h. It also gave a half-life (50 mg, t 1/2, Median, SAD 50 mg) of 57.3 h, a half-life (Mean t 1/2, range, single administrations of 10–50 mg) of 57 to 68 h and a Tmax (Median T max, range, SAD doses of 0.3–3 mg) of 0.5 to 2.1 h. The Tmax (Median T max, range, SAD doses of 10–50 mg) was 3.5 to 5 h and the “Estimated time to steady-state” value (preliminary PK data from the SAD phase) was 11 days.
